From ChEMBL document CHEMBL1121966, “(2R*,3S*)-1-[125I]Iodo-2,3-bis(4-hydroxyphenyl)pentane ([125I]iodonorhexestrol) and (2R*,3S*)-1-[77Br]Bromo-2,3-bis(4-hydroxyphenyl)pentane ([77Br]bromonorhexestrol), two gamma-emitting estrogens that show receptor-mediated uptake by target tissues in vivo” (1982)

Columns and labels:
Rattus norvegicus [1] = species: Rattus norvegicus; assay: Solvolytic stability was measured relative to p-hydroxyphenethyl bromide; type: functional
In short: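 Solvolysis rates were measured in 40% ethanol-water at 50 °C, buffered to pH 7. Values are 1/k_rel = (k_compound/k_p-hydroxyphenylethyl bromide)^-1.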

Rattus norvegicus [2] = species: Rattus norvegicus; assay: % compound injected per gram uterus at 6 hr; type: functional
Rattus norvegicus [3] = species: Rattus norvegicus; assay: Percent injected dose per gram esophagus at 3h; type: functional
In short: (§1)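 Dual-label study in immature 25-day female Sprague-Dawley rats (ca. 50 g). Each received 2 μCi [77Br]bromo tracer (≤1.25 pmol/dose) and 2 μCi 16α-[125I]iodoestradiol (2 pmol/dose) by tail or jugular vein, in ethanol diluted with saline/rat serum 1:1. Rats were killed at 3 or 6 h; blood and 11 tissues were weighed and counted. Five rats per time point; mean ± SD.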

Rattus norvegicus [4] = species: Rattus norvegicus; assay: Percent injected dose per gram esophagus at 6 hr; type: functional; in short: as §1
Rattus norvegicus [5] = species: Rattus norvegicus; assay: Percent injected dose per gram kidney at 1 hr; type: functional
In short: (§2)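 Immature (25-day, ca. 50 g) Sprague-Dawley female rats received an iv injection (jugular or tail vein) of HPLC-purified tracer in ethanol plus 0.9% NaCl/rat serum 1:1. Doses were 2 μCi [125I]iodo tracer (≤15 pmol), or 2 μCi [77Br]bromo tracer (≤1.25 pmol) with 2 μCi 16α-[125I]iodoestradiol. Animals were killed at 1 h; blood and tissues were weighed and γ-counted. Blocking: coinjected unlabeled estradiol, 9 μg (iodo) or 18 μg (bromo). Mean ± SD.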

Rattus norvegicus [6] = species: Rattus norvegicus; assay: Percent injected dose per gram kidney at 1 hr with unlabeled estradiol; type: functional; in short: as §2
Rattus norvegicus [7] = species: Rattus norvegicus; assay: Percent injected dose per gram kidney at 3h; type: functional; in short: as §1
Rattus norvegicus [8] = species: Rattus norvegicus; assay: Percent injected dose per gram liver at 1 hr; type: functional
In short: (§3)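 Immature (25 day) female Sprague-Dawley rats (ca. 50 g) were dosed iv (jugular or tail vein) in ethanol plus 0.9% NaCl/rat serum (1:1). Doses were 2 μCi of [125I]iodonorhexestrol (≤15 pmol/dose), or 2 μCi each of [77Br]bromonorhexestrol (≤1.25 pmol/dose) and 16α-[125I]iodoestradiol (2 pmol/dose). Rats were killed at 1, 3 or 6 h; blood and tissues were weighed and γ-counted. Thyroid weight assumed 0.005 g/100 g body weight. Mean ± SD.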

Rattus norvegicus [9] = species: Rattus norvegicus; assay: Percent injected dose per gram liver at 3h; type: functional; in short: as §3
[10] = Percent injected dose per gram liver at 6 hr; type: functional; in short: as §3
Rattus norvegicus [11] = species: Rattus norvegicus; assay: Percent injected dose per gram lung at 3h; type: functional; in short: as §3
Rattus norvegicus [12] = species: Rattus norvegicus; assay: Percent injected dose per gram spleen at 1 hr; type: functional; in short: as §3
Rattus norvegicus [13] = species: Rattus norvegicus; assay: Percent injected dose per gram spleen at 1 hr with unlabeled estradiol; type: functional
In short: (§4)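 Same iv biodistribution in immature female rats, killed at 1 h, with unlabeled estradiol coinjected to block receptor uptake: 9 μg with [125I]iodonorhexestrol (3 rats), 18 μg with the [77Br]bromonorhexestrol/16α-[125I]iodoestradiol pair (5 rats). Tissue and blood radioactivity were counted as % injected dose/g and tissue-to-blood ratio.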

Rattus norvegicus [14] = species: Rattus norvegicus; assay: Percent injected dose per gram spleen at 3h; type: functional; in short: as §3
Rattus norvegicus [15] = species: Rattus norvegicus; assay: Percent injected dose per gram thyroid at 1 hr; type: functional, Thyroid gland; in short: as §3
Rattus norvegicus [16] = species: Rattus norvegicus; assay: Percent injected dose per gram thyroid at 6 hr; type: functional, Thyroid gland; in short: as §3
Rattus norvegicus [17] = species: Rattus norvegicus; assay: Percent injected dose per gram Uterus at 1 hr with unlabeled estradiol.; type: functional; in short: as §2
Rattus norvegicus [18] = species: Rattus norvegicus; assay: Percent injected dose per gram Uterus at 6 hr; type: functional; in short: as §1
Rattus norvegicus [19] = species: Rattus norvegicus; assay: Percent injected dose per gram blood at 3h; type: functional; in short: as §1
Rattus norvegicus [20] = species: Rattus norvegicus; assay: Percent injected dose per gram esophagus at 1 hr; type: functional; in short: as §2
Rattus norvegicus [21] = species: Rattus norvegicus; assay: Percent injected dose per gram esophagus at 1 hr with unlabeled estradiol; type: functional; in short: as §2
Rattus norvegicus [22] = species: Rattus norvegicus; assay: Percent injected dose per gram Muscle at 3h; type: functional; in short: as §1
Rattus norvegicus [23] = species: Rattus norvegicus; assay: Percent injected dose per gram Ovaries at 1 hr; type: functional; in short: as §2
Rattus norvegicus [24] = species: Rattus norvegicus; assay: Percent injected dose per gram Ovaries at 1 hr with unlabeled estradiol; type: functional; in short: as §2
Rattus norvegicus [25] = species: Rattus norvegicus; assay: Percent injected dose per gram Ovaries at 6 hr; type: functional; in short: as §1
Rattus norvegicus [26] = species: Rattus norvegicus; assay: Percent injected dose per gram Uterus at 1 hr; type: functional; in short: as §2
[27] = Ovary/blood distribution ratio was determined in immature female rats at 1 hr; type: functional; in short: as §2
[28] = Ovary/blood distribution ratio was determined in immature female rats at 1 hr with unlabeled estradiol; type: functional; in short: as §2
[29] = Ovary/blood distribution ratio was determined in immature female rats at 3h; type: functional; in short: as §1
[30] = Spleen/blood distribution ratio was determined immature female rats at 1 hr; type: functional; in short: as §3
[31] = Esophagus/blood distribution ratio was determined in immature female rats at 6 hr; type: functional; in short: as §1
[32] = Muscle/blood distribution ratio was determined immature female rats at 1 hr with unlabeled estradiol; type: functional; in short: as §2
[33] = Muscle/blood distribution ratio was determined in immature female rats at 1 hr; type: functional; in short: as §2
[34] = Muscle/blood distribution ratio was determined in immature female rats at 3h; type: functional; in short: as §1
[35] = Thyroid/blood distribution ratio was determined in immature female rats at 3h; type: functional; in short: as §3
[36] = Kidney/blood distribution ratio was determined in immature female rats at 6 hr; type: functional; in short: as §1
[37] = Liver/blood distribution ratio was determined in immature female rats at 1 hr; type: functional; in short: as §2
[38] = Liver/blood distribution ratio was determined in immature female rats at 1 hr with unlabeled estradiol; type: functional; in short: as §2
[39] = Liver/blood distribution ratio was determined in immature female rats at 6 hr; type: functional; in short: as §1
[40] = Lung/blood distribution ratio was determined in immature female rats at 6 hr; type: functional; in short: as §1
[41] = Spleen/blood distribution ratio was determined immature female rats at 6 hr; type: functional; in short: as §3
[42] = Spleen/blood distribution ratio was determined in immature female rats at 1 hr with unlabeled estradiol; type: functional
[43] = Kidney/blood distribution ratio was determined in immature female rats at 1 hr; type: functional; in short: as §2
[44] = Tissue/blood distribution ratio was measured in immature female rats at 1 hr; type: functional; in short: as §3
[45] = Tissue/blood distribution ratio was measured in immature female rats at 1h, unlabeled estradiol (18 microg) coinjected; type: functional
In short: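 Immature female rats given iv [77Br]bromonorhexestrol with 16α-[125I]iodoestradiol (2 μCi each) plus 18 μg unlabeled estradiol coinjected; killed at 1 h. Tissue and blood were weighed and counted, and tissue-to-blood radioactivity ratios were computed; 5 animals, mean ± SD.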

[46] = Thyroid/blood distribution ratio was determined in immature female rats at 1 hr; type: functional; in short: as §3
[47] = Thyroid/blood distribution ratio was determined in immature female rats at 1 hr with unlabeled estradiol; type: functional; in short: as §4
[48] = Uterus/blood distribution ratio was measured in immature female rats at 1 hr; type: functional; in short: as §3
[49] = Uterus/blood distribution ratio was measured in immature female rats at 3h; type: functional; in short: as §3
[50] = Uterus/blood distribution ratio was measured in immature female rats at 6 hr; type: functional; in short: as §3
[51] = Muscle/blood distribution ratio was determined in immature female rats at 6 hr; type: functional; in short: as §1
[52] = Uterus/blood distribution of compound was measured in immature female rats at 1 hr with unlabeled estradiol; type: functional; in short: as §4
Rattus norvegicus [53] = species: Rattus norvegicus; assay: Percent injected dose per gram Uterus at 3h; type: functional; in short: as §1
Rattus norvegicus [54] = species: Rattus norvegicus; assay: Percent injected dose per gram kidney at 6 hr; type: functional; in short: as §1

CC[C@H](c1ccc(O)cc1)[C@@H](CBr)c1ccc(O)cc1
1/krel (Rattus norvegicus [1]): 1.17
Injected (Rattus norvegicus [2]): 3.19
Injected dose (Rattus norvegicus [3]): 0.61%
Injected dose (Rattus norvegicus [4]): 0.68%
Injected dose (Rattus norvegicus [5]): 0.94%
Injected dose (Rattus norvegicus [6]): 0.7%
Injected dose (Rattus norvegicus [7]): 0.84%
Injected dose (Rattus norvegicus [8]): 1.28%
Injected dose (Rattus norvegicus [9]): 1.05%
Injected dose [10]: 0.93%
Injected dose (Rattus norvegicus [11]): 0.95%
Injected dose (Rattus norvegicus [12]): 0.38%
Injected dose (Rattus norvegicus [13]): 0.34%
Injected dose (Rattus norvegicus [14]): 0.6%
Injected dose (Rattus norvegicus [15]): 0.26%
Injected dose (Rattus norvegicus [16]): 0.18%
Injected dose (Rattus norvegicus [17]): 0.95%
Injected dose (Rattus norvegicus [18]): 3.19%
Injected dose (Rattus norvegicus [19]): 1.24%
Injected dose (Rattus norvegicus [20]): 0.38%
Injected dose (Rattus norvegicus [21]): 0.56%
Injected dose (Rattus norvegicus [22]): 0.37%
Injected dose (Rattus norvegicus [23]): 1.38%
Injected dose (Rattus norvegicus [24]): 0.72%
Injected dose (Rattus norvegicus [25]): 1.93%
Injected dose (Rattus norvegicus [26]): 3.16%
Ratio [27]: 1.98
Ratio [28]: 0.74
Ratio [29]: 1.23
Ratio [30]: 0.52
Ratio [31]: 0.5
Ratio [32]: 0.31
Ratio [33]: 0.48
Ratio [34]: 0.29
Ratio [35]: 0.08
Ratio [36]: 0.89
Ratio [37]: 1.69
Ratio [38]: 1.51
Ratio [39]: 0.69
Ratio [40]: 0.76
Ratio [41]: 0.55
Ratio [42]: 0.51
Ratio [43]: 1.29
Ratio [44]: 1
Ratio [45]: 1
Ratio [46]: 0.32
Ratio [47]: 0.25
Ratio [48]: 4.49
Ratio [49]: 2.86
Ratio [50]: 2.51
Ratio [51]: 0.26
Ratio [52]: 0.98
Injected dose (Rattus norvegicus [53]): 3.59%
Injected dose (Rattus norvegicus [54]): 0.9%
